# Laboratory results: ChEMBL document CHEMBL2150983, “Dual Inhibitor of MurD and MurE Ligases from Escherichia coli and Staphylococcus aureus” (ACS Med Chem Lett, 2012)
# Calls of active or inactive are those of the source. No cut-off for these calls is given here.
# Legend:
# Escherichia coli [1] = assay: Inhibition of Escherichia coli MurE assessed as residual activity at 500 uM after 30 mins by HPLC analysis
# Summary of the method: (§1)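 Radioactivity-based ligase assay with Tween-20 detergent present to prevent aggregate-driven inhibition; residual enzyme activity measured with compound at a single fixed concentration of 200 μM or 500 μM.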
# [2] = Inhibition of Escherichia coli MurD after 30 mins by HPLC analysis
# Summary of the method: (§2)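 Radioactivity-based ligase assay on E. coli or S. aureus MurD or MurE, run with Tween-20 detergent present to prevent nonspecific inhibition by compound aggregates; IC50 values reported.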
# Staphylococcus aureus [3] = assay: Inhibition of Staphylococcus aureus MurE assessed as residual activity at 500 uM after 30 mins by HPLC analysis
# HepG2 = assay: Cytotoxicity against human HepG2 cells up to 200 uM after 24 hrs by MTT assay; format: cell-based; settings: hepg2, 24 h
# [4] = Inhibition of Escherichia coli MurE after 30 mins by HPLC analysis; summary of the method: as §2
# Staphylococcus aureus [5] = assay: Antimicrobial activity against methicillin-resistant Staphylococcus aureus ATCC 43300 after 18 to 24 hrs by macrodilution method; format: functional
# Pseudomonas aeruginosa = assay: Antimicrobial activity against Pseudomonas aeruginosa ATCC 27853 after 18 to 24 hrs by macrodilution method; format: functional
# [6] = Inhibition of Staphylococcus aureus MurE after 30 mins by HPLC analysis; summary of the method: as §2
# Enterococcus faecalis = assay: Antimicrobial activity against Enterococcus faecalis ATCC 29212 after 18 to 24 hrs by macrodilution method; format: functional
# Escherichia coli [7] = assay: Antimicrobial activity against Escherichia coli ATCC 25922 after 18 to 24 hrs by macrodilution method; format: functional
# Staphylococcus aureus [8] = assay: Antimicrobial activity against Staphylococcus aureus ATCC 29213 after 18 to 24 hrs by macrodilution method; format: functional
# [9] = Inhibition of Staphylococcus aureus MurD after 30 mins by HPLC analysis; summary of the method: as §2
# Staphylococcus aureus [10] = assay: Inhibition of Staphylococcus aureus MurE at 200 uM after 30 mins by HPLC analysis; summary of the method: as §1
# Escherichia coli [11] = assay: Inhibition of Escherichia coli MurE assessed as residual activity at 200 uM after 30 mins by HPLC analysis; summary of the method: as §1
Activity (Escherichia coli [1]) [%],Activity (Staphylococcus aureus [3]) [%],SMILES,IC50 [2] [µM],Activity (HepG2),IC50 [4] [µM],MIC (Staphylococcus aureus [5]) [µg/mL],MIC (Pseudomonas aeruginosa) [µg/mL],IC50 [6] [µM],MIC (Enterococcus faecalis) [µg/mL],MIC (Escherichia coli [7]) [µg/mL],MIC (Staphylococcus aureus [8]) [µg/mL],IC50 [9] [µM],inhibition (Staphylococcus aureus [10]),Activity (Escherichia coli [11]) [%]
64,64,O=C(O)CC[C@@H](NC(=O)c1cccc(CNc2ccc(/C=C3\SC(=O)NC3=O)cc2)c1)C(=O)O,35,,,,,,,,,,,
,,O=C(O)CC[C@@H](NC(=O)c1cccc(NCc2ccc(/C=C3\SC(=S)NC3=O)cc2)c1)C(=O)O,8.2,Non-toxic,180,8,> 128,17,64,> 128,8,6.4,,
,,O=C(O)CC[C@@H](NC(=O)c1cccc(NCc2ccc(/C=C3\SC(=O)NC3=O)cc2)c1)C(=O)O,36,,200,> 128,> 128,> 200,> 128,> 128,> 128,100,inactive,51
